Hits are enriched below; roughly 1.7% of the tested compounds scored in any of these assays.
ARNT-TACC3 inh: ARNT/TACC3 interaction disruption | Q9Y6A5 | AlphaScreen His-ARNT PAS-B/GST-TACC3 binding, luminescence; TACC3 fragment carries E629A point mutation | inhibition, % at 9.99 µM | 0.66% of 390,000 active | AID 623870;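 active means mean inhibition of replicates at least 50% and at least half of replicates each reaching 50%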;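 further: 0% = complete ARNT plus TACC3 wells and 100% = ARNT alone without TACC3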
CFTR F508del cor: CFTR F508del correction in bronchial cells; activity (quench increase), % at 7.58 µM; CFBE cells, YFP halide quenching; stimulated with forskolin plus potentiator P3; % fluorescence drop versus neutral controls; 0.36% of 350,000 active;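 active means mean added fluorescence quench of at least 8% versus neutral control, with both replicates also reaching 8%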;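 further: cells transiently co-express mutant CFTR-F508del with the halide-sensitive YFP; corrector assay measuring rescue of mutant channel to the surface after 24 h compound exposure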
CAL PDZ FP-1: blocks peptide binding to human CAL PDZ domain; Q9HD26; purified CAL PDZ, TMR-peptide fluorescence polarization, 1 h; inhibition, % at 20 µM; 0.02% of 330,000 active; AID 504414;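 active means highest replicate inhibition of at least 40%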;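 further: plate controls were DMSO neutral control wells for no effect and unlabeled competitor peptide control wells for full effect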
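Assay system – tagged CAL PDZ protein CerCALP, purified · Timing – 1 h at RT · Compound – single point, 20 µM · Measured by – fluorescence polarization from S- and P-plane intensities, G-factor corrected · Evaluation – inhibition from polarization loss · Probe or stimulus – TMR reporter peptide T*-PRC34 · Buffer or medium – pH 7.4 phosphate-saline buffer, reducing agent, detergent, IgG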
PGC1a acetyl inh: modulators of PGC1a acetylation | AID 651687 | 0.17% of 350,000 active | U2OS PGC1a acetylation, AlphaScreen anti-acetyl-lysine; with virally co-expressed GCN5 acetyltransferase | inhibition, % at 15.6 µM;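 active means every replicate shows inhibition of at least 40%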;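 further: 0% = neutral control wells and 100% = positive control wells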
CAL PDZ FP-2: CAL PDZ (human) peptide binding inhibition. Q9HD26. purified CAL PDZ, TMR-peptide fluorescence polarization, 1 h. inhibition, % at 24.9 µM. 0.92% of 300,000 active;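 active means mean inhibition of at least 30% with at least half of replicates also reaching 30%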;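 further: 0% = DMSO neutral control and 100% = excess unlabeled competitor peptide PRC23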
miR122 inh: miR-122 inhibition in Huh7 cells. Huh7 miR-122 Renilla luciferase sensor, 48 h; neutral wells = 0, positive control = 100. activation (reporter increase), % at 12.5 µM. 0.3% of 340,000 active. AID 602342;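 active means mean replicate activation score at least 90 and every replicate individually at or above 90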;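 further: higher luciferase means less miR-122 activity so hits act as miR-122 inhibitors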
Active calls of the source: *; · = not tested or not shown; [ ] = another dose, or the depositor's remark.

SMILES	ARNT-TACC3 inh	CFTR F508del cor	CAL PDZ FP-1	PGC1a acetyl inh	CAL PDZ FP-2	miR122 inh
O=C(CNC(=O)c1cccnc1)N/N=C/c1ccc(O)cc1O	80*	3	-2	8	-5	16
O=C(O)c1ccc(NS(=O)(=O)c2cccc3cccnc23)cc1	-8	-3	0	-3	14	5
O=C1c2ccccc2C(=O)c2c1cccc2-n1nnc2ccccc21	-3	3	1	2	0	1
O=S(=O)(NC1CCCCC1)c1cccc(-c2nnc(-c3ccccc3)o2)c1	1	·	-2	-6	-5	100*
COc1cc(OC)nc(NC(=O)NS(=O)(=O)c2ccccc2Cl)n1	12	2	-2	5	-1	-8
CN(C)c1ccc(CNC(=O)CCS(=O)(=O)c2ccc3c(c2)oc(=O)n3C)cc1	2	1	-1	0	63*	-2
O=C(NCc1nnc(SCC(=O)N2CCCCC2)o1)c1c(F)cccc1Cl	-1	0	-1	5	78*	0
O=C(c1ccc2c(c1)OCO2)N1CC(=O)N2[C@H](CO)[C@H](c3ccc(C#CCC4CCCC4)cc3)[C@@H]2C1	·	1	·	-7	·	·
Cc1ccc(S(=O)(=O)NNC(=O)C(=O)NNc2ccccn2)cc1	63*	·	1	·	-5	·
CC(=O)C1C(c2ccccc2Cl)NC(=O)NC1(O)C(F)(F)F (stereo not given)	6	2	-4	4	·	-1
C[C@H]1CN([C@@H](C)CO)C(=O)c2cc(N(C)C)ccc2O[C@H]1CN(C)Cc1ccc(C(=O)Nc2ccccc2N)cc1	·	2	·	-8	·	120*[16.7 µM]
Nn1c(SCC(=O)Nc2ccc(S(N)(=O)=O)cc2)nnc1-c1ccco1	-7	3	-1	3	37*	2
CCN1CCN(S(=O)(=O)CC2(C)C3CCC2(C)C(=O)C3Br)CC1 (stereo not given)	-2	-3	0	2	41*	·
Cc1noc(C)c1NC(=O)N(C)C[C@@H]1Oc2ccc(NC(=O)c3ccncc3)cc2CC(=O)N([C@H](C)CO)C[C@@H]1C	-17	1	·	0	·	2[16.7 µM]
O=C(CCC1CCN(Cc2ccccc2Cl)CC1)NC1CC1	·	0	-3	95*	-5	2
Cc1ccccc1-n1nnnc1SCC(=O)c1c(N)n(C)c(=O)n(C)c1=O	-8	-1	1	1	32*	-21
Cc1noc(C)c1S(=O)(=O)Nc1ccc2c(c1)C(=O)N([C@H](C)CO)C[C@H](C)[C@@H](CN(C)S(=O)(=O)c1cn(C)cn1)O2	·	-2	·	0	·	·
COCC(=O)N1C[C@@H](C)[C@H](OC)CN(C)C(=O)c2ccc(NC(=O)Nc3ccccc3)cc2OC[C@@H]1C	·	1	·	4	·	·
CC(OC(=O)c1cccs1)C(=O)NC1CCCCC1C (stereo not given)	-4	29*	1	0	-4	-9
CC1(c2ccc3ccccc3c2)CCC(=O)O1 (stereo not given)	-2	8.7*	0	·	4	·
C[C@H]1CCCCO[C@H](CN(C)Cc2ccc(C(=O)O)cc2)[C@@H](C)CN([C@@H](C)CO)C(=O)c2cc(NC(=O)Nc3ccc(F)cc3)ccc2O1	-1	-2	·	10	·	6[16.7 µM]
CC(C)NC(=O)N(C)C[C@@H]1Oc2ncc(C#CC3CCCC3)cc2C(=O)N([C@H](C)CO)C[C@@H]1C	-2	2	·	-3	·	-1[16.7 µM]
O=S(=O)(c1ccccc1)n1ccc2ccccc21	-14	·	1	-5	47*	4
O[Si](CCCN1CCCCC1)(c1ccc(F)cc1)C1CCCCC1 (stereo not given)	2	8.8*	-1	-2	-3	1
COc1cccc(C(=O)NC(=S)Nc2ccc3oc(=O)ccc3c2)c1	2	·	0	-4	-1	-4
SMILES	ARNT-TACC3 inh	CFTR F508del cor	CAL PDZ FP-1	PGC1a acetyl inh	CAL PDZ FP-2	miR122 inh
CNC(=O)COC(=O)c1ccc(NS(=O)(=O)c2ccc3c(c2)OCCO3)cc1	-1	-2	-1	-6	-2	·
COc1ccc(OC)c(S(=O)(=O)Nc2ccccc2C(F)(F)F)c1	-33	·	0	-6	0	116*
Clc1ccc(OCCCc2nc(-c3ccncc3)no2)c(Cl)c1	-9	·	·	-11	33*	-1
C[C@@H]1CCCCO[C@H](CN(C)C(=O)CCCN(C)C)[C@H](C)CN([C@@H](C)CO)C(=O)c2cc(NC(=O)Nc3cccc4ccccc34)ccc2O1	-4	1	·	-3	·	18[16.7 µM]
COc1ccc(CN(C)C[C@@H]2OCCCC[C@H](C)Oc3ccc(NC(=O)Nc4cccc5ccccc45)cc3C(=O)N([C@H](C)CO)C[C@H]2C)cc1	30	0	·	9	·	-19[16.7 µM]
COc1ccc(S(=O)(=O)N(C)C[C@@H]2Oc3ccc(NC(=O)c4ccncc4)cc3CC(=O)N([C@@H](C)CO)C[C@H]2C)cc1	1	0	·	-3	·	1[16.7 µM]
CC1CCCN(C(=O)COC(=O)/C=C/c2ccc(C(F)(F)F)cc2)C1 (stereo not given)	0	-2	-1	-9	72*	-3
Cc1noc(C)c1S(=O)(=O)N(C)C[C@@H]1OCCCC[C@H](C)Oc2ccc(NC(=O)Nc3ccccc3)cc2C(=O)N([C@@H](C)CO)C[C@H]1C	11	1	·	-9	·	0[16.7 µM]
O=C(Nc1cnccn1)Nc1ccccc1Cl	-6	·	-1	4	4	-2
O=C(C[C@H]1CC[C@H]2[C@@H](COC[C@H](O)CN2C(=O)Nc2cc(Cl)cc(Cl)c2)O1)NCC1CCCCC1	8	1	·	-1	·	-2[16.7 µM]
C[C@H]1CN([C@@H](C)CO)C(=O)c2cc(NC(=O)Nc3ccccc3)ccc2O[C@@H]1CN(C)Cc1ccncc1	4	1	·	2	·	0[16.7 µM]
O=C(CNC(=O)c1cccs1)N/N=C/c1ccc(O)cc1O	70*	1	-4	-9	-4	·
C#CC(=O)N(c1cc(OC)ccc1OC)C(C(=O)NC1CCCC1)c1cccs1 (stereo not given)	11	·	-3	88*	0	-18
Cc1cc(NCc2ccccn2)n2nc(C)c(-c3ccccc3)c2n1	36	12*	0	·	-4	·
CC12CN3CC(C)(CN(C1)C3c1ccc3ccccc3c1O)C2=O (stereo not given)	0	·	·	3	93*	-4
CN1C(=O)c2cc(NC(=O)NC3CCCC3)ccc2OC[C@H]2O[C@H](CC(=O)O)CC[C@H]21	13	-1	·	-3	·	-22[16.7 µM]
Cc1nn2c3ccccc3nc2c2ccccc12	-7	·	43*	-6	·	-10
